Assays:
[1] = biological target: T1, Aminopeptidase N (Plasmodium falciparum FcB1/Columbia) (UniProt O96935); test: Inhibition of Plasmodium falciparum FcB1 M1 aminopeptidase at 10 uM
T1 sequence (whole entry): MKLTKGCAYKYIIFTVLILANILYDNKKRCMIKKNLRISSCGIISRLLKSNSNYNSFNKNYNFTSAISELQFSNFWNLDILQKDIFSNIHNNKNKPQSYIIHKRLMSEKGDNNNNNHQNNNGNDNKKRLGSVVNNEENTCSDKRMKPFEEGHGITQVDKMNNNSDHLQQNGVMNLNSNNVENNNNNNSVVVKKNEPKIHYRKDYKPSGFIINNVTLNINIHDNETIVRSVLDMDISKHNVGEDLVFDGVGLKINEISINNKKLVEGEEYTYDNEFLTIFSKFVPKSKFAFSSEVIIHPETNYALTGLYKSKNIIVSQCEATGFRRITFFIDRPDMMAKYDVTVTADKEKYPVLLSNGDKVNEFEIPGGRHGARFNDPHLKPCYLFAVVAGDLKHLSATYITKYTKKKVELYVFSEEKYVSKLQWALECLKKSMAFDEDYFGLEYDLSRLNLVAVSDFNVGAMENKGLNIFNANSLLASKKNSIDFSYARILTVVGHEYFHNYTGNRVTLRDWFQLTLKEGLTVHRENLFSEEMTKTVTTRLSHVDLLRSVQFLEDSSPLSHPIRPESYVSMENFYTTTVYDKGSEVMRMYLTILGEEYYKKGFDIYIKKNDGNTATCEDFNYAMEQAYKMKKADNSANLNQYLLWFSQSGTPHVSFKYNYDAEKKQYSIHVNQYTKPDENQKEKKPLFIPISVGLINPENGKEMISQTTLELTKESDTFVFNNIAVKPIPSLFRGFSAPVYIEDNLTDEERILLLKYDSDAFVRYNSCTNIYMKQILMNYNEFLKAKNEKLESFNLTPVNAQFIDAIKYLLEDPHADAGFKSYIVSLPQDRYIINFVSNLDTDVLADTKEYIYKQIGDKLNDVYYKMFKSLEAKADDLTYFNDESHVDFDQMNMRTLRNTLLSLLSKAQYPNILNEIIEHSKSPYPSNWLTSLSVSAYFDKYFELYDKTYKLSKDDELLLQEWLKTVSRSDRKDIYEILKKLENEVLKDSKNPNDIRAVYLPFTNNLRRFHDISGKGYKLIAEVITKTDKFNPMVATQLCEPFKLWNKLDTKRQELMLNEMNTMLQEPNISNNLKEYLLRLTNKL
In short: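 Native enzyme purified from P. falciparum FcB1, diluted 10-fold in 25 mM Tris-HCl pH 7.4. Preincubated with inhibitor for 10 min at room temperature, then Leu-pNA substrate added (0.3 mM stock, Km 0.099 mM). Kinetics followed at 405 nm at room temperature. Initial velocities normalized to a no-inhibitor control. Single-point screen at 10 µM; IC50 from velocity versus inhibitor concentration curves. Bestatin used as reference.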

[2] = biological target: T2, Aminopeptidase N (Sus scrofa) (UniProt P15145); test: Inhibition of pig kidney microsomal APN at 10 uM
T2 sequence (whole entry): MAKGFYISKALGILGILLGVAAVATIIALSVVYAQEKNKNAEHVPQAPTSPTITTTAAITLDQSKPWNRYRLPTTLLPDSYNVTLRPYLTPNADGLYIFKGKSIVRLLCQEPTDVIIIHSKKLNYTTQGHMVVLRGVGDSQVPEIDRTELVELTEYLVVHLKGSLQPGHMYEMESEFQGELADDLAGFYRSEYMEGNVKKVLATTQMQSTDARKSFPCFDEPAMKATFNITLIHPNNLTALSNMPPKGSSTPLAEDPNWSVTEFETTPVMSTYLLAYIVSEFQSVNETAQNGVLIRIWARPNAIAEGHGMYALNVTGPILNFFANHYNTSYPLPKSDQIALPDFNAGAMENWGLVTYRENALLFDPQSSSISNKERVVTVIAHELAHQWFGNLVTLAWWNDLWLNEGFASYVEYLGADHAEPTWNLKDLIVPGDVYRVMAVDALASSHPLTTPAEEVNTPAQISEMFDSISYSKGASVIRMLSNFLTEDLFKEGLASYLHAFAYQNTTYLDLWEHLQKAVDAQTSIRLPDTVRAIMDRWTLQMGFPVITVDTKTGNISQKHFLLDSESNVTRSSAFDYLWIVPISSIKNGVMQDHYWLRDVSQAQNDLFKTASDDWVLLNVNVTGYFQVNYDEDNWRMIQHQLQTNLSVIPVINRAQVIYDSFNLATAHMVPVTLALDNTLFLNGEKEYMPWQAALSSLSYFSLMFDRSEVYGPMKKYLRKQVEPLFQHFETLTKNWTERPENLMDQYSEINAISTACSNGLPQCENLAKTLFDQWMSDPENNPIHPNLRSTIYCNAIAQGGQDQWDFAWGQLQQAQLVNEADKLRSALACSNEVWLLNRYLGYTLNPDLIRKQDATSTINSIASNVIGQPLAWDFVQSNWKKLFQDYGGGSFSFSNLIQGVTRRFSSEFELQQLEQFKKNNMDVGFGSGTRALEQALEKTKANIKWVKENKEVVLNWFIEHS
In short: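 Porcine kidney microsomal APN (ammonium sulfate suspension) diluted 600-fold in 25 mM Tris-HCl pH 7.4. Preincubated with inhibitor for 10 min at room temperature, then Leu-pNA added (0.3 mM stock). Hydrolysis followed at 405 nm at room temperature. Rates normalized to a no-inhibitor control. Single point at 10 µM; IC50 from concentration-velocity curves. Bestatin used as reference.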

inhibition [1] [%]	inhibition [2] [%]	Compound
3	21	O=C(NO)C(Cc1ccccc1)C(=O)NC1CCN(Cc2ccccc2)CC1 (centres undefined)
-4	9	NC(C(=O)NO)C(=O)N1CCC2(CCNc3ccccc3O2)CC1 (centres undefined)
50	59	O=C(NO)C(Cc1cccc(Oc2ccccc2)c1)C(=O)NCCC(c1ccccc1)c1ccccc1 (centres undefined)
97	31	O=C(NO)C(Cc1cccc(Oc2ccccc2)c1)C(=O)N1CCN(Cc2ccc3c(c2)OCO3)CC1 (centres undefined)
-2	11	NC(C(=O)NO)C(=O)N1CCN(c2ccccc2)CC1 (centres undefined)
74	76	O=C(NO)C(Cc1cccc(Oc2ccccc2)c1)C(=O)N1CCC(n2c(=O)[nH]c3ccccc32)CC1 (centres undefined)
7	32	O=C(NO)C(Cc1ccccc1)C(=O)N1CCC2(CCNc3ccccc3O2)CC1 (centres undefined)
67	75	O=C(NO)C(Cc1ccccc1)C(=O)NCc1ccc(C(F)(F)F)cc1 (centres undefined)
77	83	CN(CCCNC(=O)C(Cc1cccc(Oc2ccccc2)c1)C(=O)NO)c1ccccc1 (centres undefined)
42	105	CC(C)CC(C(=O)NO)C(=O)N(CCc1ccccc1)Cc1ccccc1 (centres undefined)
99	86	Cc1ccccc1CNC(=O)C(Cc1cccc(Oc2ccccc2)c1)C(=O)NO (centres undefined)
76	53	CN(CCCCc1ccccc1)C(=O)C(Cc1ccccc1)C(=O)NO (centres undefined)
0	14	O=C(NO)C(Cc1ccccc1)C(=O)N1CCN(C(c2ccccc2)c2ccccc2)CC1 (centres undefined)
50	87	O=C(CC(=O)NCCC(c1ccccc1)c1ccccc1)NO
38	67	O=C(NO)C(Cc1cccc(Oc2ccccc2)c1)C(=O)N(CCc1ccccc1)Cc1ccccc1 (centres undefined)
45	36	CN(Cc1ccccc1)C(=O)C(Cc1ccccc1)C(=O)NO (centres undefined)

inhibition [1] [%]	inhibition [2] [%]	Compound
98	88	O=C(NO)C(Cc1cccc(Oc2ccccc2)c1)C(=O)NCCc1ccccc1 (centres undefined)
41	86	O=C(NO)C(Cc1cccc(Oc2ccccc2)c1)C(=O)N[C@H]1CCN(Cc2ccccc2)C1 (some centres undefined)
68	69	COc1cccc(CC(C(=O)NO)C(=O)NCc2cccc(Oc3ccccc3)c2)c1 (centres undefined)
43	28	O=C(NO)C(Cc1ccccc1)C(=O)N[C@H]1CCN(Cc2ccccc2)C1 (some centres undefined)
7	23	O=C(CC(=O)N1CCC(Cc2ccccc2)CC1)NO
-6	15	O=C(NO)C(Cc1ccccc1)C(=O)NCc1cccnc1 (centres undefined)
65	83	O=C(NO)C(Cc1ccccc1)C(=O)NCCC(c1ccccc1)c1ccccc1 (centres undefined)
29	47	O=C(NO)C(Cc1ccccc1)C(=O)NCCc1ccccn1 (centres undefined)
15	54	CC(C)CC(C(=O)NO)C(=O)N1CCC(n2c(=O)[nH]c3ccccc32)CC1 (centres undefined)
35	22	O=C(NO)C(Cc1cccc(Oc2ccccc2)c1)C(=O)NCc1ccc(F)cc1 (centres undefined)
75	56	O=C(NO)C(Cc1ccccc1)C(=O)N(CCc1ccccc1)Cc1ccccc1 (centres undefined)
45	39	NC(C(=O)NO)C(=O)N1CCC(Cc2ccccc2)CC1 (centres undefined)
18	-5	NC(C(=O)NO)C(=O)N1CCN(Cc2ccccc2)CC1 (centres undefined)
35	62	NC(C(=O)NO)C(=O)NCc1cccc(-c2ccccc2)c1 (centres undefined)
29	28	CC(C)CC(C(=O)NO)C(=O)N1CCN(Cc2ccccc2)CC1 (centres undefined)
40	22	O=C(NO)C(Cc1ccccc1)C(=O)N1CCC2(CC1)C(=O)NCN2c1ccccc1 (centres undefined)

The next lines start with the molecule.

Compound	inhibition [1] [%]	inhibition [2] [%]
CC(C)CC(C(=O)NO)C(=O)NC1Cc2ccccc2C1 (centres undefined)	61	93
O=C(CC(=O)N1CCc2ccccc2C1)NO	-3	19
O=C(CC(=O)N1CCC2(CCNc3ccccc3O2)CC1)NO	-5	27
CN(Cc1ccccc1)C(=O)CC(=O)NO	-4	9
O=C(CC(=O)NC1CCN(Cc2ccccc2)CC1)NO	-2	14
O=C(CC(=O)NCCNc1cccc2ccccc12)NO	0	14
CC(C)CN(CCCCc1ccccc1)C(=O)C(N)C(=O)NO (centres undefined)	37	-1
NC(C(=O)NO)C(=O)NCc1ccc(Cl)cc1 (centres undefined)	5	54
NC(C(=O)NO)C(=O)NC1Cc2ccccc2C1 (centres undefined)	20	36
CN(CCCCc1ccccc1)C(=O)CC(=O)NO	-4	11
O=C(CC(=O)N1CCN(Cc2ccc3c(c2)OCO3)CC1)NO	7	11
NC(C(=O)NO)C(=O)NCc1ccc(F)cc1 (centres undefined)	9	18
NC(C(=O)NO)C(=O)NCCCc1ccccc1 (centres undefined)	64	8
NC(C(=O)NO)C(=O)NCCc1ccccc1 (centres undefined)	-8	25
Cc1ccccc1CNC(=O)CC(=O)NO	32	17
CC(C)CC(C(=O)NO)C(=O)NCCNc1cccc2ccccc12 (centres undefined)	42	93
O=C(CC(=O)NC1Cc2ccccc2C1)NO	-2	12
O=C(CC(=O)NCc1ccc(Cl)cc1)NO	10	13
NC(C(=O)NO)C(=O)NCCc1ccccn1 (centres undefined)	-7	22
CC(C)CN(CCCCc1ccccc1)C(=O)CC(=O)NO	22	45
NC(C(=O)NO)C(=O)NCCCCc1ccccc1 (centres undefined)	56	42
CC(C)CC(C(=O)NO)C(=O)N1CCN(Cc2ccc3c(c2)OCO3)CC1 (centres undefined)	21	19
NC(C(=O)NO)C(=O)NC1CCN(Cc2ccccc2)CC1 (centres undefined)	-4	25
NC(C(=O)NO)C(=O)NCCNc1cccc2ccccc12 (centres undefined)	2	16
CC(C)CC(C(=O)NO)C(=O)NC1CCN(Cc2ccccc2)CC1 (centres undefined)	3	57

— ChEMBL document CHEMBL1142961, “Novel selective inhibitors of the zinc plasmodial aminopeptidase PfA-M1 as potential antimalarial agents” (J Med Chem, 2007)
